Active and inactive are the calls of the source. The rule behind the calls is not given here.
Experiments:
D(2) dopamine receptor [1] = target: T1, D(2) dopamine receptor (Homo sapiens, UniProt P14416); experiment: Intrinsic activity relative to dopamine for human Dopamine receptor D2 at 10 uM
In short: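 Adenylate cyclase functional assay in LTK cells transfected with the human D2 receptor. […] Values are mean ± SEM over the stated number of experiments.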

D(2) dopamine receptor [2] = target: T1, D(2) dopamine receptor; experiment: Binding affinity against cloned human Dopamine receptor D2 using [3H]spiperone as radioligand transfected in LTK cells
D(2) dopamine receptor [3] = target: T1, D(2) dopamine receptor; experiment: Adenylate cyclase assay carried out in LTK cells transfected with human Dopamine receptor D2; type: cell-based
D(1A) dopamine receptor [4] = target: T2, D(1A) dopamine receptor (Homo sapiens, UniProt P21728); experiment: Adenylate cyclase assay carried out in LTK cells transfected with human Dopamine receptor D1; type: cell-based
T2 sequence (P21728 whole entry): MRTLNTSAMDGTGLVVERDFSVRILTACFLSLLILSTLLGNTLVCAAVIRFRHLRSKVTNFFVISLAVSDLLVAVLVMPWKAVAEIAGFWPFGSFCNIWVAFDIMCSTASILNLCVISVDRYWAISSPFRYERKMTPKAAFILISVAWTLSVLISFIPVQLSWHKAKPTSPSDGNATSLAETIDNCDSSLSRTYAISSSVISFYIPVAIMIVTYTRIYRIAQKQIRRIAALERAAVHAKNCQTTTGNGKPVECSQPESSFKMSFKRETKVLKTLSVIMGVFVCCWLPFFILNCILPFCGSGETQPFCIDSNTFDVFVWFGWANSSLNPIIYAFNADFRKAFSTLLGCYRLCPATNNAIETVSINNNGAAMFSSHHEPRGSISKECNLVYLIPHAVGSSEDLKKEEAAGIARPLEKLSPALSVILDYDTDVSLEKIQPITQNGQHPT

D(1A) dopamine receptor [5] = target: T2, D(1A) dopamine receptor; experiment: Binding affinity against cloned human Dopamine receptor D1 using [125I]-SCH 23982 as radioligand transfected in HEK cells; type: cell-based, HEK293
D(2) dopamine receptor [6] = target: T1, D(2) dopamine receptor
Rattus norvegicus = experiment: Ability to produce robust rotation in the lesioned rat after subcutaneous administration; type: functional; settings: sc
[7] = target: T3, 5-hydroxytryptamine receptor 2C (Rattus norvegicus, UniProt P08909); experiment: Binding affinity against serotonergic 5-HT1c receptor
T3 sequence (P08909 whole entry): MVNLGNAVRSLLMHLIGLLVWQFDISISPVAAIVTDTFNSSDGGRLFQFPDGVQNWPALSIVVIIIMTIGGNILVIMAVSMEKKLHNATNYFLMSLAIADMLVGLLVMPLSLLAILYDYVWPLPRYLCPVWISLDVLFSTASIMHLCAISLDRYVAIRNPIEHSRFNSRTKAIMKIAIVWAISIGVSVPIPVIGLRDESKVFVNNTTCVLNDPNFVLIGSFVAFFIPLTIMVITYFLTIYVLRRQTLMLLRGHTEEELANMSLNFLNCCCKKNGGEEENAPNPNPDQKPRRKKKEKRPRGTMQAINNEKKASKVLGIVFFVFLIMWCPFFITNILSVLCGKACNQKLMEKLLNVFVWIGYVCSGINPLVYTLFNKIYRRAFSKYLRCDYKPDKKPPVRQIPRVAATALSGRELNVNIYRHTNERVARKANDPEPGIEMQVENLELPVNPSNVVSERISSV

[8] = target: Beta-2 adrenergic receptor (Homo sapiens, UniProt P07550); experiment: Binding affinity against Beta-2 adrenergic receptor
Beta-2 adrenergic receptor, sequence (P07550 whole entry): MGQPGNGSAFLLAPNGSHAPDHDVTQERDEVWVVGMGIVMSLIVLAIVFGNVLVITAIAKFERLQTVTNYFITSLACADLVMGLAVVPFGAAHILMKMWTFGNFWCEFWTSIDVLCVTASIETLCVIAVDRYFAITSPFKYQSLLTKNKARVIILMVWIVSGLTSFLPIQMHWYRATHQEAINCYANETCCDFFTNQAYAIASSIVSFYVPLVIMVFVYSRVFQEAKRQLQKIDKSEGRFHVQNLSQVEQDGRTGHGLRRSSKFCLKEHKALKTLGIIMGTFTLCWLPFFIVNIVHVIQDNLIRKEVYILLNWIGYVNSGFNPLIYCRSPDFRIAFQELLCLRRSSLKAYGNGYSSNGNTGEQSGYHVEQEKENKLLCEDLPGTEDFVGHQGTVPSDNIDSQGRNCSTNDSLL

[9] = target: 5-hydroxytryptamine receptor 2A (Bos taurus, UniProt Q75Z89); experiment: Binding affinity against serotonergic 5-HT2 receptor
5-hydroxytryptamine receptor 2A, sequence (Q75Z89 whole entry): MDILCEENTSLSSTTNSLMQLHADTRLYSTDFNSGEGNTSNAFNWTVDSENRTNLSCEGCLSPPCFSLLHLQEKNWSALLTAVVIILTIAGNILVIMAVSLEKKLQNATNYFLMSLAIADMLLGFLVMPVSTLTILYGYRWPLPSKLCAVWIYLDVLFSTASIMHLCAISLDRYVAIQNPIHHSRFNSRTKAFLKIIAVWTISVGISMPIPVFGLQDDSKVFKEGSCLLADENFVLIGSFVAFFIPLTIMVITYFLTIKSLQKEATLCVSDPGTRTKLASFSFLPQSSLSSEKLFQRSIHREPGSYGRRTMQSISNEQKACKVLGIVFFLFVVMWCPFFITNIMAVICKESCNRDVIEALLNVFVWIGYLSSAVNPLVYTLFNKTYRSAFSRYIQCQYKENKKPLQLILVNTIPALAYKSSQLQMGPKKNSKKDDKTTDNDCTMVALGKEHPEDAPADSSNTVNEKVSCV

[10] = target: T4, 5-hydroxytryptamine receptor 1A (Mus musculus, UniProt Q64264); experiment: Binding affinity against serotonergic 5-HT1a receptor
T4 sequence (Q64264 whole entry): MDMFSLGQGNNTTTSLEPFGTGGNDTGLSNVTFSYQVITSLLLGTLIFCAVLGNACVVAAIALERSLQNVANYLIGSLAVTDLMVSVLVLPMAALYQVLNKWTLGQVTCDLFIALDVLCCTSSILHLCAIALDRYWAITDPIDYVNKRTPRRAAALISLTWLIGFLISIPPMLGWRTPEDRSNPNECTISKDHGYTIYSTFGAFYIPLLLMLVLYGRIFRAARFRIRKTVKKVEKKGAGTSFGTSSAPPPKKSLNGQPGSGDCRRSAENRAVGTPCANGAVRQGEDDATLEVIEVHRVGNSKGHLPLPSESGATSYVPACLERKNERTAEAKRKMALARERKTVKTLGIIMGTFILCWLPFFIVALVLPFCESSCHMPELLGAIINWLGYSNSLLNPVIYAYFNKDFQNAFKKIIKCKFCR

[11] = target: Beta-1 adrenergic receptor (Homo sapiens, UniProt P08588); experiment: Binding affinity against Beta-1 adrenergic receptor
Beta-1 adrenergic receptor, sequence (P08588 whole entry): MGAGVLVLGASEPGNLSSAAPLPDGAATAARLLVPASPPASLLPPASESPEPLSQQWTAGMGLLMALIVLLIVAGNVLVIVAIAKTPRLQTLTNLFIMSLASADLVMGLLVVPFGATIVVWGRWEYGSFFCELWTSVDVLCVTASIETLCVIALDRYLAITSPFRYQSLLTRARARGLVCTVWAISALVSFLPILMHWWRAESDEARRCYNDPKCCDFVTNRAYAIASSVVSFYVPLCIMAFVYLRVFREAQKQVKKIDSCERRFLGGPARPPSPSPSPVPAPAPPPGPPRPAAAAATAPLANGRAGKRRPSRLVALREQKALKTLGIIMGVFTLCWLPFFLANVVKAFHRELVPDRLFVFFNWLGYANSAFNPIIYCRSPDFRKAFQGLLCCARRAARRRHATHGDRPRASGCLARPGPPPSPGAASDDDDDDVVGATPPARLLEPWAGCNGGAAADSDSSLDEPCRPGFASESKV

T1 sequence (P14416 whole entry): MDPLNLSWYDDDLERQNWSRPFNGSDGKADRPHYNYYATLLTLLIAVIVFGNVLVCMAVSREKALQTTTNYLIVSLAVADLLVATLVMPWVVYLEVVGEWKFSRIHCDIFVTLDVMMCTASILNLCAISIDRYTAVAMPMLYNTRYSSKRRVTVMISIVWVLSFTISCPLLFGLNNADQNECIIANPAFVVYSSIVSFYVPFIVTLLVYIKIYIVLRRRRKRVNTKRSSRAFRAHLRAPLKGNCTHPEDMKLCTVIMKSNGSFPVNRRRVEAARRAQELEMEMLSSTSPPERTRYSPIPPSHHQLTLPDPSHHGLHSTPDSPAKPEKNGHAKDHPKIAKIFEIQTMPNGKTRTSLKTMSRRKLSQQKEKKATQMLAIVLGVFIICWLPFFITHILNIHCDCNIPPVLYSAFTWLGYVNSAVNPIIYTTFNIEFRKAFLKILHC

| SMILES | IA (D(2) dopamine receptor [1]) [%] | Ki (D(2) dopamine receptor [2]) [µM] | EC50 (D(2) dopamine receptor [3]) [µM] | EC50 (D(1A) dopamine receptor [4]) [µM] | Ki (D(1A) dopamine receptor [5]) [µM] | ED50 (Rattus norvegicus) [µmol/kg] | other results |
| --- | --- | --- | --- | --- | --- | --- | --- |
| NC[C@@H]1O[C@H](C23CC4CC(CC(C4)C2)C3)Cc2c1ccc(O)c2O | 18 | 1.55 | > 4 |  |  |  |  |
| CCCc1cc2c(s1)CN[C@H]1CCc3cc(O)c(O)cc3[C@H]21 | 3 | 4.02 | > 10 | 1.7 | 3.05 |  |  |
| Oc1cc2c(cc1O)[C@@H](c1ccccc1)CNCC2 [(R)-SKF-38393] |  |  |  |  |  | 0.02 | IA (D(2) dopamine receptor [6]): inactive |
| CCCc1cc2c(s1)CN[C@@H]1CCc3cc(O)c(O)cc3[C@@H]21 [A-86929] |  | 0.71 | 3.9 | 0.009 | 0.049 |  |  |
| Oc1cc2c(cc1O)[C@H]1c3ccccc3CN[C@@H]1CC2 [DIHYDREXIDINE] |  |  |  |  |  | 0.04 | Ki [7]: 2.4 µM; Ki [8]: 1.2 µM; Ki [9]: > 3 µM; Ki [10]: > 3 µM; Ki [11]: 1.5 µM |

— ChEMBL document CHEMBL1128531 (J Med Chem, 1995)
